Laboratory results: ChEMBL document CHEMBL3351371, “Design and synthesis of phenolic hydrazide hydrazones as potent poly(ADP-ribose) glycohydrolase (PARG) inhibitors” (Bioorg Med Chem Lett, 2014)

Biological target: Poly(ADP-ribose) glycohydrolase (Rattus norvegicus, UniProt Q9QYM2)
Experiment: Inhibition of rat testis GST-tagged PARG catalytic activity after 30 mins using [32P]poly(ADP-ribose) by radioassay
How it was run: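 Recombinant rat PARG (from testis cDNA) expressed in E. coli as GST fusion (GST-RPG, 136 kDa), 15 ng per reaction. Compound in DMSO added to 4 μM [32P]poly(ADP-ribose) in 20 mM potassium phosphate pH 7.5, 50 mM KCl, 10 mM 2-mercaptoethanol; 37 °C, 30 min; stopped with 1% SDS (final). PEI-cellulose TLC (0.1 M LiCl/3 M AcOH/3 M urea), imaging-plate radioactivity; activity from fraction of degradation products.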

Chain of Poly(ADP-ribose) glycohydrolase (Q9QYM2 whole entry): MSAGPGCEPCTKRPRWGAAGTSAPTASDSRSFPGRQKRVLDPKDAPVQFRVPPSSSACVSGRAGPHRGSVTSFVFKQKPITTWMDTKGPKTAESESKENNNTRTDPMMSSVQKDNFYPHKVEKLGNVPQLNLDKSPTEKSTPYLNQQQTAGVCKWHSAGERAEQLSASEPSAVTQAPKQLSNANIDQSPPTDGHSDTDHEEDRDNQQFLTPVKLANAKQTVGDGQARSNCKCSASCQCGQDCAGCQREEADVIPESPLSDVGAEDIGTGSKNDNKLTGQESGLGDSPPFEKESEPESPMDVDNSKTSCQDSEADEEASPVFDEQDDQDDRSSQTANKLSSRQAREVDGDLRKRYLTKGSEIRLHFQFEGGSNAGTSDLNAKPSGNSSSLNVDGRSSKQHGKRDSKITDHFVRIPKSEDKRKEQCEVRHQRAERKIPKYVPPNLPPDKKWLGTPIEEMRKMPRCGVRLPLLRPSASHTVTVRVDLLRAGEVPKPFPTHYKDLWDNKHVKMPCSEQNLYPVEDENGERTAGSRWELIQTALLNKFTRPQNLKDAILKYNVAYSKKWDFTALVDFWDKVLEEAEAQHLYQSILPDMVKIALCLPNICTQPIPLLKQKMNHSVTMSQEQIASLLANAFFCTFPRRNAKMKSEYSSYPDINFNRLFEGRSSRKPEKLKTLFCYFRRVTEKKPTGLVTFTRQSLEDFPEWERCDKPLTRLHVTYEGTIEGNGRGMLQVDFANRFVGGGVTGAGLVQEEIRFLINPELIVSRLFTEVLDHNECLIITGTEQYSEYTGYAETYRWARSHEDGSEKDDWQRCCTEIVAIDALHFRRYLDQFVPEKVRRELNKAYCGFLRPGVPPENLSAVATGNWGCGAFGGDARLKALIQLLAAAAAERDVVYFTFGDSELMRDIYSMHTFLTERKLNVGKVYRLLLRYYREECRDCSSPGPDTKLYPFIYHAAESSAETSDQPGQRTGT

IC50	Structure (SMILES)
> 75 µM	O=C(N/N=C/c1ccc(O)cc1O)c1ccc(C(=O)N/N=C/c2ccc(O)cc2O)cc1
2.1 µM	O=C(N/N=C/c1cc(O)c(O)c(O)c1)c1ccc(C(=O)N/N=C/c2cc(O)c(O)c(O)c2)cc1
9.9 µM	O=C(N/N=C/c1c(O)cc(O)cc1O)c1ccc(C(=O)N/N=C/c2c(O)cc(O)cc2O)cc1
14.8 µM	O=C(N/N=C/c1cccc(O)c1O)c1cccc(C(=O)N/N=C/c2cccc(O)c2O)c1
40.1 µM	O=C(N/N=C/c1ccc(O)cc1O)c1cccc(C(=O)N/N=C/c2ccc(O)cc2O)c1
19.2 µM	O=C(N/N=C/c1ccc(O)c(O)c1)c1cccc(C(=O)N/N=C/c2ccc(O)c(O)c2)c1
3.1 µM	O=C(N/N=C/c1ccc(O)c(O)c1O)c1cccc(C(=O)N/N=C/c2ccc(O)c(O)c2O)c1
3.2 µM	O=C(N/N=C/c1cc(O)c(O)c(O)c1)c1cccc(C(=O)N/N=C/c2cc(O)c(O)c(O)c2)c1
18.8 µM	O=C(N/N=C/c1c(O)cc(O)cc1O)c1cccc(C(=O)N/N=C/c2c(O)cc(O)cc2O)c1

Further lines, the compound ahead of its results:

Structure (SMILES)	IC50
O=C(CCCC(=O)N/N=C/c1ccc(O)c(O)c1O)N/N=C/c1ccc(O)c(O)c1O	13.9 µM
O=C(N/N=C/c1cccc(O)c1O)c1ccc(C(=O)N/N=C/c2cccc(O)c2O)cc1	> 75 µM
O=C(N/N=C/c1ccc(O)c(O)c1)c1ccc(C(=O)N/N=C/c2ccc(O)c(O)c2)cc1	> 75 µM
O=C(N/N=C/c1ccc(O)c(O)c1O)c1ccc(C(=O)N/N=C/c2ccc(O)c(O)c2O)cc1	1 µM
O=C(N/N=C/c1ccc(O)c(O)c1O)C(=O)N/N=C/c1ccc(O)c(O)c1O	3.1 µM
O=C(N/N=C/c1cc(O)c(O)c(O)c1)C(=O)N/N=C/c1cc(O)c(O)c(O)c1	2.8 µM
O=C(CC(=O)N/N=C/c1ccc(O)c(O)c1O)N/N=C/c1ccc(O)c(O)c1O	1.6 µM
O=C(CC(=O)N/N=C/c1cc(O)c(O)c(O)c1)N/N=C/c1cc(O)c(O)c(O)c1	15.4 µM
O=C(CCC(=O)N/N=C/c1ccc(O)c(O)c1O)N/N=C/c1ccc(O)c(O)c1O	9.8 µM
O=C(CCC(=O)N/N=C/c1cc(O)c(O)c(O)c1)N/N=C/c1cc(O)c(O)c(O)c1	8.2 µM
O=C(CCCC(=O)N/N=C/c1cc(O)c(O)c(O)c1)N/N=C/c1cc(O)c(O)c(O)c1	27.4 µM
O=C(O[C@H]1[C@H](O)[C@@H](CO)OC(O)[C@@H]1O)c1cc(O)c(O)c(O)c1 (stereo partly drawn)	0.95 µM
O=C(O)CCN1C(=O)/C(=C2\C(=O)c3cc(Br)ccc3N2Cc2c(Cl)cccc2Cl)SC1=S	2.9 µM
Nc1ncnc2c1ncn2[C@@H]1O[C@H](CO[P@](=O)(O)O[P@@](=O)(O)OC[C@H]2NC[C@H](O)[C@@H]2O)[C@@H](O)[C@H]1O [ADENOSINE DIPHOSPHATE (HYDROXYMETHYL)PYRROLIDINEDIOL]	0.1 µM
